# Experiments:
# [1] = Solubility of DK-I-60-3 in lipid mixtures; format: physicochemical
# How it was run: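 DSC on bulk and melted-then-solidified Softisan 154 and on Softisan 154–lecithin mixtures, blank or with 1.0% or 1.5% test compound. Crystallinity index = mixture enthalpy / untreated Softisan 154 enthalpy × 100. PLM: melted mixture dropped onto heated slide, covered, solidified quickly at room temperature, imaged at 400× with crossed polarizers and ¼λ plate. Triplicates, mean ± SD.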
# [2] = ref Mitrović et al., 2021; cited from earlier work
structure (smiles),measurement,setting,value
"[2H]C([2H])([2H])Oc1ccc(-n2nc3c4ccc(OC([2H])([2H])[2H])cc4[nH]cc-3c2=O)cc1 [DK-I-60-3, 7-methoxy-d3-2-(4-methoxy-d3-phenyl)-2,5-dihydro-3Hpyrazolo[4,3-c]quinolin-3-one]",saturation solubility of DK-I-60-3 in the lipid mixture,"[1]; Softisan 154 + lecithin (30%) lipid mixture, by DSC and PLM",1.0%
same,DK-I-60-3 solubilized by the lipid matrix,"[1]; mixture of solid (Softisan 154) and liquid (medium chain triglycerides) lipid, preliminary studies",< 0.5%
same,solubility in common organic solvents,[2],very slightly or slightly soluble
same,solubility in water and oils commonly used for pharmaceutical formulations,[2],practically insoluble

# Reference: publication PMC9924434 (International journal of pharmaceutics, 2023)
